Experimental data as given in ChEMBL document CHEMBL1127019, “(S)-N-tert-butyl-3-(4-(2-methoxyphenyl)-piperazin-1-yl)-2-phenylpropanamide [(S)-WAY-100135]: a selective antagonist at presynaptic and postsynaptic 5-HT1A receptors” (J Med Chem, 1993).
pIC50: −log10 of the molar value.

Key:
[1] = molecular target: 5-hydroxytryptamine receptor 1B (Rattus norvegicus) (UniProt P28564); assay: In vitro binding affinity towards the 5-hydroxytryptamine 1B receptor at 10 e-6 M
Procedure, shortened: (§1)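 Radioligand binding in vitro. Values are mean percent inhibition at 10⁻⁶ M, from at least three experiments each run in triplicate.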

[2] = molecular target: T1, 5-hydroxytryptamine receptor 2C (Rattus norvegicus) (UniProt P08909); assay: In vitro binding affinity towards the 5-hydroxytryptamine 1C receptor at 10 e-6 M; procedure, shortened: as §1
T1 sequence (whole entry): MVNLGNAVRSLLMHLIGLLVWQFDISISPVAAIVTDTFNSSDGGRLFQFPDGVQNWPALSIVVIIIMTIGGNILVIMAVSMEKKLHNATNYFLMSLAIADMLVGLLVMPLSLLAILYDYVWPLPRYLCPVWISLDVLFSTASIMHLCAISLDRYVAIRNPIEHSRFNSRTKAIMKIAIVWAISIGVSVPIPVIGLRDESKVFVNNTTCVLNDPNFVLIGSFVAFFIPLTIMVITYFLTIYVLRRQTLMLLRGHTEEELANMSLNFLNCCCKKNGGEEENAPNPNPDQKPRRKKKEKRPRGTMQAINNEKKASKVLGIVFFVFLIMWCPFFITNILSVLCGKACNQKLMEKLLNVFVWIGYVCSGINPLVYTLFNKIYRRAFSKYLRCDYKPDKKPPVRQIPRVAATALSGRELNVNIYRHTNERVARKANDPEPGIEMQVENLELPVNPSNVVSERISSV

[3] = molecular target: D(1A) dopamine receptor (Rattus norvegicus) (UniProt P18901); assay: In vitro binding affinity towards the dopamine receptor D1 at 10 e-6 M; procedure, shortened: as §1
[4] = molecular target: D(2) dopamine receptor (Rattus norvegicus) (UniProt P61169); assay: In vitro binding affinity towards the dopamine receptor D2 at 10 e-6 M; procedure, shortened: as §1
[5] = molecular target: Adrenergic receptor alpha-2 (Rattus norvegicus) (UniProt P22086+P19328+P22909); assay: In vitro binding affinity towards the noradrenergic alpha-2 receptor at 10 e-6 M; type: protein assay; procedure, shortened: as §1
[6] = molecular target: Adrenergic receptor beta (Rattus norvegicus) (UniProt P18090+P10608+P26255); assay: (§2) In vitro binding affinity towards the noradrenergic beta receptor at 10 e-6 M; type: protein assay
Procedure, shortened: (§3)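 Radioligand binding at the receptor site, run at 10⁻⁶ M. Reported as mean percent inhibition from at least three experiments, each performed in triplicate.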

[7] = molecular target: T2, 5-hydroxytryptamine receptor 1A (Rattus norvegicus, UniProt P19327); assay: In vitro binding affinity towards the 5-hydroxytryptamine 1A receptor was evaluated
T2 sequence (P19327 whole entry): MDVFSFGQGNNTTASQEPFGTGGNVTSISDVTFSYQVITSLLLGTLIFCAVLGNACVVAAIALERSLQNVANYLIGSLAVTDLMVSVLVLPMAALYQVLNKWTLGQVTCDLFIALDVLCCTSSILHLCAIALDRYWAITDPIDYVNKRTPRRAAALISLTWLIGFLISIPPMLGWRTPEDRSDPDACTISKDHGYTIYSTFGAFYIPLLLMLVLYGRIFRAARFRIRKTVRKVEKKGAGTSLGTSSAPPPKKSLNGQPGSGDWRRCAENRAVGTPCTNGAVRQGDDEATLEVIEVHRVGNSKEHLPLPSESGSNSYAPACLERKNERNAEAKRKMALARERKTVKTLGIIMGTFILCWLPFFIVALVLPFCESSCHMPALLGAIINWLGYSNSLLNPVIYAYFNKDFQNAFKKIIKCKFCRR
Procedure, shortened: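 Receptor binding at the 5-HT1A site, reported as IC50. Each value is the mean IC50 ± standard error of at least three experiments, each run in triplicate.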

[8] = molecular target: Serotonin 2 (5-HT2) receptor (Rattus norvegicus) (UniProt P30994+P08909+P14842); assay: (§4) In vitro binding affinity towards the 5-hydroxytryptamine 2 receptor at 10 e-6 M; type: protein assay; procedure, shortened: as §1
[9] = molecular target: T3, Adrenergic receptor alpha-1 (Rattus norvegicus, UniProt P15823+P23944+P43140); assay: In vitro binding affinity towards the noradrenergic alpha-1 receptor at 10 e-6 M; type: protein assay; procedure, shortened: as §1
T3 sequence (P15823 whole entry): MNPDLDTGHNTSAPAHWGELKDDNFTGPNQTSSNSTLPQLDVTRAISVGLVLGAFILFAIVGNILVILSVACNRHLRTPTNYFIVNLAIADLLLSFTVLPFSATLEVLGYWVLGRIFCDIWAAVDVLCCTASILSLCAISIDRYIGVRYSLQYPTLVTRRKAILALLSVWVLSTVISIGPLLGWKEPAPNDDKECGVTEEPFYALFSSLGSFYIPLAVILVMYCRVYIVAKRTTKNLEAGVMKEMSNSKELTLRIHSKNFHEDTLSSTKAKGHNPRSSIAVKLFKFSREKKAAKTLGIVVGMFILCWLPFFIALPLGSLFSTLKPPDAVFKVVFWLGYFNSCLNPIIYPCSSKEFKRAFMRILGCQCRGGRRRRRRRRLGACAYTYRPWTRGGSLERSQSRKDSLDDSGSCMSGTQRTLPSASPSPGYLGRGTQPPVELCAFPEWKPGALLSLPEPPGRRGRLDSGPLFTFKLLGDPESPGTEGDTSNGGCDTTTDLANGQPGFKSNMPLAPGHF
T3 sequence (P23944 whole entry): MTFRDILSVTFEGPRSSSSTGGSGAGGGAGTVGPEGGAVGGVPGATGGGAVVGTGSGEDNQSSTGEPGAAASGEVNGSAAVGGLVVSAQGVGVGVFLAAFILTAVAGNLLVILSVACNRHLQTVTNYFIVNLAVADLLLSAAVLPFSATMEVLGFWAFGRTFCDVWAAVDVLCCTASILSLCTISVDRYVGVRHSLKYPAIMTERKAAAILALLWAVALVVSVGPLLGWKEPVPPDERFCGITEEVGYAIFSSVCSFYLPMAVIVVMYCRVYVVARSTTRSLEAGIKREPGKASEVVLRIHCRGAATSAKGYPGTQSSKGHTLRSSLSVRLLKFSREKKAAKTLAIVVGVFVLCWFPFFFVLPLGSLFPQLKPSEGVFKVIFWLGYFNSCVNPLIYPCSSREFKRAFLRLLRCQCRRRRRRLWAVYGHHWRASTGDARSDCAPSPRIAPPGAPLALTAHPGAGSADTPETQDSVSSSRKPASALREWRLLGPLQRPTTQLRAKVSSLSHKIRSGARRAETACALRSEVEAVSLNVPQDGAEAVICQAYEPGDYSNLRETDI
T3 sequence (P43140 whole entry): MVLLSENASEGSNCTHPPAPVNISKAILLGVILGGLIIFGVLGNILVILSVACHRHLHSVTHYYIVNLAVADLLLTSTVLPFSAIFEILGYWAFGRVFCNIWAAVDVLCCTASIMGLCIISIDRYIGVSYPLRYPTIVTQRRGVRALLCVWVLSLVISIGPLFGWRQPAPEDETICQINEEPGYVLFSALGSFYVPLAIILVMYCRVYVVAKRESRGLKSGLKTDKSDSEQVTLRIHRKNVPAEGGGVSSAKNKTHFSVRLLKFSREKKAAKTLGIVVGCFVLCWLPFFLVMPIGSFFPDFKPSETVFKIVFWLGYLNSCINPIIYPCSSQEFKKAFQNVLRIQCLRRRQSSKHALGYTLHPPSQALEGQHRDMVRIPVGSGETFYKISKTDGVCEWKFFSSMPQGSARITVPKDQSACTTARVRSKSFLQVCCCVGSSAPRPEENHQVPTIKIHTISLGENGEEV

[10] = molecular target: T3, Adrenergic receptor alpha-1; assay: In vitro binding affinity towards the anor-adrenergic alpha-1 receptor at 10 e-6 M; type: protein assay; procedure, shortened: as §1
Rattus norvegicus [11] = assay: Minimum effective dose administered subcutaneously to block the effect of 8-hydroxy-DPAT; type: functional
Procedure, shortened: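 Rats pretreated sc with vehicle or test agent, then given 8-OH-DPAT iv 30 min later to induce the behavioral syndrome. Groups of at least 10 rats were used, and the 8-OH-DPAT ED50 was determined by the sequential up/down method.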

Rattus norvegicus [12] = assay: Decrease in hippocampal level of 5-HT at preinjection of 1 mg/kg, sc; type: functional, Hippocampus; conditions: route subcutaneous
Adrenergic receptor beta = Adrenergic receptor beta (Rattus norvegicus, UniProt P18090+P10608+P26255); assay: as §2; type: protein assay; procedure, shortened: as §3
Rattus norvegicus [13] = assay: Decrease in hippocampal level of 5-HT at preinjection of 5 mg/kg, sc; type: functional, Hippocampus; conditions: route subcutaneous
Procedure, shortened: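 Microdialysis in conscious, freely moving rats. Test agent given sc, and extracellular 5-HT measured in hippocampus for up to 2.5 h after dosing. Values expressed as % of preinjection control levels.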

Rattus norvegicus [14] = assay: Decrease in hippocampal level of 5-HTat preinjection of 0.1 mg/kg, sc; type: functional, Hippocampus; conditions: route subcutaneous
[15] = molecular target: Serotonin 2 (5-HT2) receptor (Rattus norvegicus, UniProt P30994+P08909+P14842); assay: as §4; type: protein assay; procedure, shortened: as §1
[16] = molecular target: T3, Adrenergic receptor alpha-1; assay: In vitro binding affinity towards the alpha-1 receptor at 10 e-6 M; type: protein assay; procedure, shortened: as §1

Chain of D(1A) dopamine receptor (Rattus norvegicus) (P18901 whole entry): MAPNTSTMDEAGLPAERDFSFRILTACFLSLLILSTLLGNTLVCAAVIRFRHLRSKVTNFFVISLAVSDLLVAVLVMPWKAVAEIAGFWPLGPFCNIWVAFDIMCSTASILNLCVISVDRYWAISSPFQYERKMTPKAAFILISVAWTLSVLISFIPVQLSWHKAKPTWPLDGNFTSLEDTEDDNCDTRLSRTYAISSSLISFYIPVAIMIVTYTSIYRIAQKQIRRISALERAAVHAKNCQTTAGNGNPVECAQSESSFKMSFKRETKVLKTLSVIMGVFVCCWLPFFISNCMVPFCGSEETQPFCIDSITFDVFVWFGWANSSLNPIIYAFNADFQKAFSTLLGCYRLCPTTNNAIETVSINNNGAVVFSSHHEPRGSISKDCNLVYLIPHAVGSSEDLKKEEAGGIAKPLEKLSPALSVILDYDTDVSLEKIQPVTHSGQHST
Chain of 5-hydroxytryptamine receptor 1B (Rattus norvegicus) (P28564 whole entry): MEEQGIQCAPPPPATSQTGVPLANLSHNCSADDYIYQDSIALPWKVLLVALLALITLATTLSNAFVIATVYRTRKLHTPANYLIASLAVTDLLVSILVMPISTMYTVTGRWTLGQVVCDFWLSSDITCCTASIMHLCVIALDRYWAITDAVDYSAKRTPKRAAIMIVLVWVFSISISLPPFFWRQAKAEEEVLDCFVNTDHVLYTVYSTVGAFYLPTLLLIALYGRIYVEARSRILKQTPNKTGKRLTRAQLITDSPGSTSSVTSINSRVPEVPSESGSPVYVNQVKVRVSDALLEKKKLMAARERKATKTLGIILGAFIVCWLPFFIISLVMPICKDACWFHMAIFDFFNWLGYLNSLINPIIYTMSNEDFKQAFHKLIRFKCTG
Chain of D(2) dopamine receptor (Rattus norvegicus) (P61169 whole entry): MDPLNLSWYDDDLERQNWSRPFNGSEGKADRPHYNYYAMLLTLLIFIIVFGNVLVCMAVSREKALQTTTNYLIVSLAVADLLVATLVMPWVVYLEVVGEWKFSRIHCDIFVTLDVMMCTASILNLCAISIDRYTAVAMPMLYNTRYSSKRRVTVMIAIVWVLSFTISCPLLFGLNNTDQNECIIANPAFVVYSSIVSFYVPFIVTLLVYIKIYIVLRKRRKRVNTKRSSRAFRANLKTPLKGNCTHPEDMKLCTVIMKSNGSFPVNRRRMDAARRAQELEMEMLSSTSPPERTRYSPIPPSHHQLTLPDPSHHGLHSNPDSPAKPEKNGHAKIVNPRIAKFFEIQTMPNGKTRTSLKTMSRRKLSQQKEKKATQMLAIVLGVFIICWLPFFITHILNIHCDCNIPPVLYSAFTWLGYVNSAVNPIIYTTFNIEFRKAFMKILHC
Chain of Serotonin 2 (5-HT2) receptor (Rattus norvegicus) (P14842 whole entry, looked up, one chain of several): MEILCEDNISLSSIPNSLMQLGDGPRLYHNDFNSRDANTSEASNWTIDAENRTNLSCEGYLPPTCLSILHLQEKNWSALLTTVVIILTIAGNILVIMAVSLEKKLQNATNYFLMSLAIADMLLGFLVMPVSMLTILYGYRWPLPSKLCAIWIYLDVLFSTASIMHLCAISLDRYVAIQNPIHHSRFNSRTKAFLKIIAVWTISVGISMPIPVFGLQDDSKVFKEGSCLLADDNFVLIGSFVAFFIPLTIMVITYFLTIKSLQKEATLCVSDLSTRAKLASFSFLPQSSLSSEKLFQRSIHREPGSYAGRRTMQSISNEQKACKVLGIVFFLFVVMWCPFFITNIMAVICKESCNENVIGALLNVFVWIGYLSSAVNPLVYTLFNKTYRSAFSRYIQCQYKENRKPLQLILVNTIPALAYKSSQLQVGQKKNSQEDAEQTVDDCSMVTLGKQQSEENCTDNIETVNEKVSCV
Chain of Serotonin 2 (5-HT2) receptor (Rattus norvegicus) (P30994 whole entry, looked up, one chain of several): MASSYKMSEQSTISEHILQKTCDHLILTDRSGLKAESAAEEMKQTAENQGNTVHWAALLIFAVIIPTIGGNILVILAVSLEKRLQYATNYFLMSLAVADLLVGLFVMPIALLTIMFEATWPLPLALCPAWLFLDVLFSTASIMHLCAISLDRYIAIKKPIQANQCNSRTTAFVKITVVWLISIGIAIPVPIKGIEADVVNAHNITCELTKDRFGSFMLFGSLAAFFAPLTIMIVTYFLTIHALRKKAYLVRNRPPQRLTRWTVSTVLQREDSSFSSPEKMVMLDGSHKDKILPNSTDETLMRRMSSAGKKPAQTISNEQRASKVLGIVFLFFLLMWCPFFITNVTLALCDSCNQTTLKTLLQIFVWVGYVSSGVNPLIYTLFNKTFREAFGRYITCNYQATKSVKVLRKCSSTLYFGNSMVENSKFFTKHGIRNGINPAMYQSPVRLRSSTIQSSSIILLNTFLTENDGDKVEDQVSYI

| inhibition [1] | inhibition [2] | inhibition [3] | inhibition [4] | inhibition [5] | inhibition [6] | pIC50 [7] | Compound | also measured |
| --- | --- | --- | --- | --- | --- | --- | --- | --- |
| 22% | 50% | 22% | 20% | 11% | 12% | – | COc1ccccc1N1CCN(C[C@@H](C(=O)NC(C)(C)C)c2ccccc2)CC1 [listing 1 of 2 here] | – |
| 21% | 14% | 2% | 4% | 7% | 7% | 6.36 | COc1ccccc1N1CCN(C[C@H](C(=O)NC(C)(C)C)c2ccccc2)CC1 | inhibition [8]: 13%; IC50 [9]: 2.781 µM |
| 27% | 37% | 20% | 14% | 10% | 20% | 7.47 | COc1ccccc1N1CCN(CC(C(=O)NC(C)(C)C)c2ccccc2)CC1 (centres undefined) | inhibition [8]: 37%; IC50 [10]: 1.491 µM; minimal effective dose (Rattus norvegicus [11]; Rattus norvegicus, sc, read-out: MED): 3 mg/kg |
| – | – | – | – | – | – | – | O=C1CC2(CCCC2)CC(=O)N1CCCCN1CCN(c2ncccn2)CC1 [BUSPIRONE] | Decrease (Rattus norvegicus [12]): 39.9%; IC50 (Adrenergic receptor beta): > 1 µM |
| – | – | – | – | – | – | – | COc1ccccc1N1CCN(C[C@@H](C(=O)NC(C)(C)C)c2ccccc2)CC1 (stereo in doubt; (R)-5) | MED (Rattus norvegicus [11]): 10 mg/kg |
| – | – | – | – | – | – | – | COc1ccccc1N1CCN(C[C@@H](C(=O)NC(C)(C)C)c2ccccc2)CC1 (stereo in doubt; (S)-5) | MED (Rattus norvegicus [11]): 1 mg/kg |
| – | – | – | – | – | – | – | COc1ccccc1N1CCN(CCN2C(=O)CC3(CCCC3)CC2=O)CC1.Cl.Cl | Decrease (Rattus norvegicus [13]): 37.6% |
| – | – | – | – | – | – | – | CCCN(CCC)C1CCc2cccc(O)c2C1 (centres undefined) [8-OH-DPAT] | Decrease (Rattus norvegicus [14]): 19.2% |
| – | – | – | – | – | – | 7.81 | COc1ccccc1N1CCN(C[C@@H](C(=O)NC(C)(C)C)c2ccccc2)CC1 [listing 2 of 2 here] | IC50 [15]: 1.393 µM; IC50 [16]: 1.878 µM |
